The EternaBench riboswitch data

System: MS2 coat protein
Experiment: apparent Kd, MS2 coat protein; higher = weaker binding; RNA-MaP array; tryptophan 2.4 mM where present
How it was run: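 Green signal from SNAP-549-labelled MS2 coat protein was normalised to red-channel RNA signal and to the median Fmax of control clusters. The protein was titrated from 0.7 or 1.5 nM, doubling to 3 µM, without and then with constant ligand, over designs transcribed by stalled E. coli RNA polymerase on Illumina sequencing-chip clusters, in 100 mM Tris-HCl pH 7.5, 80 mM KCl, 4 mM MgCl2, BSA, DTT, yeast tRNA and Tween-20. The apparent Kd is the median of filtered per-cluster binding-curve fits.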

[1] = designed as: ON switch for tryptophan, no ligand
[2] = ligand present: tryptophan, designed as: ON switch for tryptophan
[3] = designed as: OFF switch for tryptophan, no ligand
[4] = ligand present: tryptophan, designed as: OFF switch for tryptophan

Sequence	apparent Kd [1] [nM]	apparent Kd [2] [nM]	apparent Kd [3] [nM]	apparent Kd [4] [nM]
AGUACAUGAGGAUCACCCAUGUAUCGGUACCGAGGACCGGUACGGCCGCCACUCGCAGGACAUGAGGAUCACCCAUGUGCCGCCG	18.9	23.8		
AGCCACUCGAGUGAUCCUCACGAGUGGCUACGAGGACCGGUACGGCCGCCACUCGAAUUAACAUGAGGAUCACCCAUGUAAUCAC	65.5	50.2		
GACUAUAUGAUAUGUCAGAAAUCCUCGAAACGAGGACCGGUACGGCCGCCACUCGAGUGAUAAACAUGAGGAUCACCCAUGUAAA			22.5	51.9
UACUUGCUGACGGCCGCCACUAGUACAUGAGGAUCACCCAUGUACGGUCGCCCGGUGUGAUCCACUAGGACCGGGUCAGCAAGAU			38.3	124
AUUAAGGAUAUAUAGAAGGCGGAGAAGAGACGAGGACCGGUACGGCCGCCACUCGUGUUAGUUAACAUGAGGAUCACCCAUGUAA	80.6	18.7		
AUGCAGAACACGGCCGCCACUCCAUGUAUACAUGAGGAUCACCCAUGUAAUUUGUAUUUUUUAUAGAGGACCGGGUGAAAUGCAA	33.5	18.2		
CGAGUAGGUUCAAUCGAAUAACGGUUUUCGCGAGGACCGGUACGGCCGCCACUCGUGUGAUAUCACACAUGAGGAUCACCCAUGU	45	33.8		
AACACAUGAGGAUCACCCAUGUCCAUGUACCGAGGACCGGUACGGCCGCCACUCGACAUGAGGAUCACCCAUGUUCCAUGUUGUC	108	149		
